Assay results from ChEMBL document CHEMBL1134289, “5-(Tryptophyl)amino-1,3-dioxoperhydropyrido[1,2-c]pyrimidine-based potent and selective CCK(1) receptor antagonists: structure-activity relationship studies on the central 1,3-dioxoperhydropyrido[1,2-c]pyrimidine scaffold” (J Med Chem, 2001).

Key:
Rattus norvegicus = species: Rattus norvegicus; assay: Inhibition of amylase release stimulated by CCK-8 (0.1 nM) in dispersed rat pancreatic acini; assay type: functional
How it was run: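 Acini prepared by collagenase digestion (two 6-min incubations, 37 °C) in HEPES buffer pH 7.4, then suspended in buffer with theophylline, SBTI and BSA. Incubated 30 min at 37 °C under O2 with shaking, CCK-8 0.1 nM plus increasing compound levels. Released amylase taken as percent of acinar content; inhibition computed relative to vehicle and CCK-8 alone. Three to six experiments, in duplicate.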

[1] = molecular target: T1, Gastrin/cholecystokinin type B receptor (Rattus norvegicus, UniProt P30553); assay: Inhibition of [3H]pCCK-8 binding to cholecystokinin type B receptor of rat cerebral cortex; assay type: tissue-based
T1 sequence (P30553 whole entry): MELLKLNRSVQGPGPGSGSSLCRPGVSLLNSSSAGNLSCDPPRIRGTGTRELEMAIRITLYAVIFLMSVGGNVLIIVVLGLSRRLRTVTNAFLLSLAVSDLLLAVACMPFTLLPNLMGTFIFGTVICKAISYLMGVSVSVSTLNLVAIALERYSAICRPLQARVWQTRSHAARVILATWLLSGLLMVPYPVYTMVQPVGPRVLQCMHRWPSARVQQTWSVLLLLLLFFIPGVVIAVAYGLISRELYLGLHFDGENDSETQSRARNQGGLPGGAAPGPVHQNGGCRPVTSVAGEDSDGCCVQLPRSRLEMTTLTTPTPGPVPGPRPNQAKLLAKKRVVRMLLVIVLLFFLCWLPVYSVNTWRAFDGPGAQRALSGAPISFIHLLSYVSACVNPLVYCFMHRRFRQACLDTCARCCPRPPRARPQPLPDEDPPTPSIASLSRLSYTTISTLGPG

[2] = molecular target: T2, Cholecystokinin receptor type A (Rattus norvegicus, UniProt P30551); assay: Inhibition of [3H]pCCK-8 binding to cholecystokinin type A receptor of rat pancreas
T2 sequence (P30551 whole entry): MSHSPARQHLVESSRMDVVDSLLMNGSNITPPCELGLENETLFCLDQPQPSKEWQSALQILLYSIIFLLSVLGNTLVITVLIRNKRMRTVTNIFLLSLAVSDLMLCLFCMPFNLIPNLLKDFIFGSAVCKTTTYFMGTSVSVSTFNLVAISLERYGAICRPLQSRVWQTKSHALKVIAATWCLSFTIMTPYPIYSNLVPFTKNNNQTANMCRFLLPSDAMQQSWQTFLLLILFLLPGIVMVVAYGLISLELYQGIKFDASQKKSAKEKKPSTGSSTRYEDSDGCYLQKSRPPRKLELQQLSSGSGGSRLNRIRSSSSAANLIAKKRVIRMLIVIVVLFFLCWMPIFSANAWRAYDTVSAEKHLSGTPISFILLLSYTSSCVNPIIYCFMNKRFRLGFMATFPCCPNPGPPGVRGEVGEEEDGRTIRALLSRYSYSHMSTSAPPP
How it was run: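 Rat pancreas homogenized in Pipes-HCl pH 6.5 with 30 mM MgCl2, centrifuged twice at 50000g, 4 °C. Membranes (0.2 mg protein/tube) incubated with 0.5 nM [3H]pCCK-8 plus bacitracin and SBTI (0.2 mg/mL each), 120 min, 25 °C. Seven test concentrations in triplicate; mean of at least three experiments.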

[3] = molecular target: T1, Gastrin/cholecystokinin type B receptor; assay: Inhibition of [3H]pCCK-8 specific binding to cholecystokinin type B receptor in rat cerebral cortex; assay type: tissue-based
How it was run: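 Rat cerebral cortex homogenized in 50 mM Tris-HCl pH 7.4 with 5 mM MgCl2, centrifuged twice at 100000g, 4 °C. Membranes (0.45 mg protein/tube) incubated with 1 nM [3H]pCCK-8 and bacitracin 0.2 mg/mL, 60 min, 25 °C. Nonspecific binding defined by 1 µM CCK-8. Seven test concentrations in triplicate; at least three experiments.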

Row | SMILES | IC50 (Rattus norvegicus) | IC50 [1] | IC50 [2] | IC50 [3]
1 | CC(C)(C)OC(=O)N[C@@H](Cc1c[nH]c2ccccc12)C(=O)N[C@H]1CCCN2C(=O)N(Cc3ccccc3)C(=O)C[C@H]12 | 77 nM |  |  | 
2 | CC(C)(C)OC(=O)N[C@@H](Cc1c[nH]c2ccccc12)C(=O)N[C@H]1CCCN2C(=O)N(Cc3ccccc3)C(=S)C[C@H]12 | 23 nM | > 10000 nM |  | 
3 | CC(C)(C)OC(=O)N[C@@H](Cc1c[nH]c2ccccc12)C(=O)N[C@@H]1CCCN2CN(Cc3ccccc3)CC[C@@H]12 |  | > 10000 nM | > 1000 nM | 
4 | CC(C)(C)OC(=O)N[C@@H](Cc1c[nH]c2ccccc12)C(=O)N[C@H]1CCCN2CN(Cc3ccccc3)C(=O)C[C@H]12 |  | > 10000 nM | > 1000 nM | 
5 | CC(C)(C)OC(=O)N[C@@H](Cc1c[nH]c2ccccc12)C(=O)N[C@H]1CCCN2C(=S)N(Cc3ccccc3)C(=S)C[C@H]12 |  | > 10000 nM | 900 nM | 
6 | CC(C)(C)OC(=O)N[C@@H](Cc1c[nH]c2ccccc12)C(=O)N[C@@H]1CCCN2C(=S)N(Cc3ccccc3)C(=S)C[C@@H]12 | 62 nM | > 10000 nM | 1.34 nM | 
7 | CC(C)(C)OC(=O)N[C@@H](Cc1c[nH]c2ccccc12)C(=O)N[C@@H]1CCCN2CN(Cc3ccccc3)C(=O)C[C@@H]12 |  | > 10000 nM | > 1000 nM | 
8 | CC(C)(C)OC(=O)N[C@@H](Cc1c[nH]c2ccccc12)C(=O)N[C@@H]1CCCN2C(=O)N(Cc3ccccc3)C(=S)C[C@@H]12 | 4.3 nM | > 10000 nM | 2.83 nM | 
9 | CO[C@@H]1C[C@H]2[C@H](NC(=O)[C@H](Cc3c[nH]c4ccccc34)NC(=O)OC(C)(C)C)CCCN2C(=O)N1Cc1ccccc1 |  | > 10000 nM | 370 nM | 
10 | CC(C)(C)OC(=O)N[C@@H](Cc1c[nH]c2ccccc12)C(=O)N[C@@H]1CCCN2C(=O)N(Cc3ccccc3)CC[C@@H]12 |  | > 10000 nM | > 1000 nM | 
11 | CC(C)(C)OC(=O)N[C@@H](Cc1c[nH]c2ccccc12)C(=O)N[C@@H]1CCCN2C(=S)N(Cc3ccccc3)C(=O)C[C@@H]12 | 33 nM | > 10000 nM | 0.09 nM | 
12 | CC(C)(C)OC(=O)N[C@@H](Cc1c[nH]c2ccccc12)C(=O)N[C@H]1CCCN2C(=S)N(Cc3ccccc3)C(=O)C[C@H]12 |  | > 10000 nM | 825 nM | 
13 | CC(C)(C)OC(=O)N[C@@H](Cc1c[nH]c2ccccc12)C(=O)N[C@@H]1CCCN2C(=O)N(Cc3ccccc3)C(=O)C[C@@H]12 [IQM-95333] | 0.64 nM |  |  | > 10000 nM
